ChEMBL document CHEMBL1146345, “Synthesis and evaluation of novel 1-(1H-1,2,4-triazol-1-yl)-2-(2,4-difluorophenyl)-3-[(4-substitutedphenyl)-piperazin-1-yl]-propan-2-ols as antifungal agents” (2007)
In brackets after ≈: the same amount, converted by molar mass.

Columns and labels:
Format in all cases: functional
Nakaseomyces glabratus = assay: Antifungal activity against Torulopsis glabrata by micro-broth dilution method
How it was run: (§1)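 NCCLS microbroth dilution: drugs diluted in growth medium, inoculated, then incubated at 35 C. The endpoint was MIC80, the first well with approximately 80% less growth than the drug-free well. Fluconazole and itraconazole were run as positive controls.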

Cryptococcus neoformans = assay: Antifungal activity against Cryptococcus neoformans after 72 hrs by micro-broth dilution method
How it was run: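 Cryptococcus neoformans was tested by NCCLS broth microdilution, with drug diluted in growth medium and incubation at 35 C. MIC was read at 72 h as MIC80, the first well with about 80% growth reduction compared with the drug-free well. Fluconazole and itraconazole were the positive controls.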

Pichia kudriavzevii = assay: Antifungal activity against Candida krusei ATCC 6258 by micro-broth dilution method; how it was run: as §1
Candida parapsilosis = assay: Antifungal activity against Candida parapsilosis ATCC 22019 by micro-broth dilution method; conditions: Lodderomyces parapsilosis
How it was run: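 Candida parapsilosis ATCC22019 was the quality-control strain tested in every assay. Microbroth dilution followed NCCLS methods, with incubation at 35 C in growth medium. MIC80 is the first well with about 80% growth reduction relative to the drug-free control. Fluconazole and itraconazole were the positive controls.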

Candida albicans = assay: Antifungal activity against Candida albicans after 24 hrs by microbroth dilution method
How it was run: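 Broth microdilution following NCCLS methods, with drug dilutions in growth medium. Inoculated plates were incubated at 35 C and read at 24 h. MIC80 is the first well showing roughly 80% less growth than the drug-free well. Fluconazole and itraconazole served as positive controls.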

Candida tropicalis = assay: Antifungal activity against Candida tropicalis by micro-broth dilution method; how it was run: as §1

SMILES | MIC80 (Nakaseomyces glabratus) [µg/mL] | MIC80 (Cryptococcus neoformans) [µg/mL] | MIC80 (Pichia kudriavzevii) [µg/mL] | MIC80 (Candida parapsilosis) [µg/mL] | MIC80 (Candida albicans) [µg/mL] | MIC80 (Candida tropicalis) [µg/mL]
O=[N+]([O-])c1ccc(/C=N/c2ccc(N3CCN(CC(O)(Cn4cncn4)c4ccc(F)cc4F)CC3)cc2)cc1 (stereo not drawn) | 8 (≈ 14.6 µM) | > 64 | 4 (≈ 7.31 µM) | 4 (≈ 7.31 µM) | > 64 | > 64
O=[N+]([O-])c1cccc(/C=N/c2ccc(N3CCN(CC(O)(Cn4cncn4)c4ccc(F)cc4F)CC3)cc2)c1 (stereo not drawn) | 4 (≈ 7.31 µM) | 16 (≈ 29.2 µM) | 8 (≈ 14.6 µM) | 4 (≈ 7.31 µM) | 64 (≈ 117 µM) | > 64
OC(CN1CCN(c2ccc(/N=C/c3ccc(Cl)c(Cl)c3)cc2)CC1)(Cn1cncn1)c1ccc(F)cc1F (stereo not drawn) | > 64 | > 64 | 16 (≈ 28 µM) | 8 (≈ 14 µM) | 1 (≈ 1.75 µM) | > 64
Cc1ccc(/C=N/c2ccc(N3CCN(CC(O)(Cn4cncn4)c4ccc(F)cc4F)CC3)cc2)cc1 (stereo not drawn) | 16 (≈ 31 µM) | > 64 | 4 (≈ 7.74 µM) | 2 (≈ 3.87 µM) | 1 (≈ 1.94 µM) | > 64
Oc1ccc(/C=N/c2ccc(N3CCN(CC(O)(Cn4cncn4)c4ccc(F)cc4F)CC3)cc2)cc1 (stereo not drawn) | 8 (≈ 15.4 µM) | 4 (≈ 7.71 µM) | 4 (≈ 7.71 µM) | 1 (≈ 1.93 µM) | 32 (≈ 61.7 µM) | > 64
COc1cccc(/C=N/c2ccc(N3CCN(CC(O)(Cn4cncn4)c4ccc(F)cc4F)CC3)cc2)c1O (stereo not drawn) | 16 (≈ 29.2 µM) | 64 (≈ 117 µM) | 16 (≈ 29.2 µM) | 4 (≈ 7.29 µM) | > 64 | > 64
OC(CN1CCN(c2ccc(/N=C/c3ccc(Cl)cc3)cc2)CC1)(Cn1cncn1)c1ccc(F)cc1F (stereo not drawn) | > 64 | 32 (≈ 59.6 µM) | 4 (≈ 7.45 µM) | 1 (≈ 1.86 µM) | 0.5 (≈ 0.931 µM) | > 64
OC(CN1CCN(c2ccc(/N=C/c3ccc(Br)cc3)cc2)CC1)(Cn1cncn1)c1ccc(F)cc1F (stereo not drawn) | > 64 | 32 (≈ 55 µM) | 8 (≈ 13.8 µM) | 2 (≈ 3.44 µM) | 64 (≈ 110 µM) | > 64
OC(CN1CCN(c2ccc(/N=C/c3ccc4c(c3)OCO4)cc2)CC1)(Cn1cncn1)c1ccc(F)cc1F (stereo not drawn) | 16 (≈ 29.3 µM) | 32 (≈ 58.5 µM) | 4 (≈ 7.32 µM) | 2 (≈ 3.66 µM) | 16 (≈ 29.3 µM) | > 64
OC(CN1CCN(c2ccc(/N=C/c3ccc(F)cc3)cc2F)CC1)(Cn1cncn1)c1ccc(F)cc1F (stereo not drawn) | 8 (≈ 14.9 µM) | 8 (≈ 14.9 µM) | 8 (≈ 14.9 µM) | 32 (≈ 59.4 µM) | 4 (≈ 7.43 µM) | > 64
OC(CN1CCN(c2ccc(/N=C/c3ccc(Cl)cc3)cc2F)CC1)(Cn1cncn1)c1ccc(F)cc1F (stereo not drawn) | 32 (≈ 57.7 µM) | 32 (≈ 57.7 µM) | 16 (≈ 28.8 µM) | 16 (≈ 28.8 µM) | 16 (≈ 28.8 µM) | > 64
OC(CN1CCN(c2ccc(/N=C/c3ccc(Br)cc3)cc2F)CC1)(Cn1cncn1)c1ccc(F)cc1F (stereo not drawn) | 16 (≈ 26.7 µM) | 32 (≈ 53.4 µM) | 8 (≈ 13.3 µM) | 8 (≈ 13.3 µM) | 32 (≈ 53.4 µM) | > 64
Cc1ccc(/C=N/c2ccc(N3CCN(CC(O)(Cn4cncn4)c4ccc(F)cc4F)CC3)c(F)c2)cc1 (stereo not drawn) | 16 (≈ 29.9 µM) | 8 (≈ 15 µM) | 16 (≈ 29.9 µM) | 32 (≈ 59.9 µM) | 16 (≈ 29.9 µM) | > 64
OC(CN1CCN(c2ccc(/N=C/c3ccc(OCc4cccc(Cl)c4)cc3)cc2)CC1)(Cn1cncn1)c1ccc(F)cc1F (stereo not drawn) | 2 (≈ 3.11 µM) | 64 (≈ 99.5 µM) | 32 (≈ 49.8 µM) | 16 (≈ 24.9 µM) | > 64 | > 64
OC(CN1CCN(c2ccc(/N=C/c3ccc(OCc4ccccc4)cc3)cc2)CC1)(Cn1cncn1)c1ccc(F)cc1F (stereo not drawn) | 32 (≈ 52.6 µM) | 16 (≈ 26.3 µM) | 8 (≈ 13.1 µM) | > 64 | 64 (≈ 105 µM) | > 64
OC(CN1CCN(c2ccc(/N=C/c3ccc(Cl)cc3Cl)cc2)CC1)(Cn1cncn1)c1ccc(F)cc1F (stereo not drawn) | 8 (≈ 14 µM) | 64 (≈ 112 µM) | 8 (≈ 14 µM) | 8 (≈ 14 µM) | > 64 | > 64
OC(CN1CCN(c2ccc(/N=C/c3ccc(F)cc3)cc2)CC1)(Cn1cncn1)c1ccc(F)cc1F (stereo not drawn) | > 64 | 4 (≈ 7.68 µM) | 16 (≈ 30.7 µM) | 2 (≈ 3.84 µM) | 64 (≈ 123 µM) | > 64
OC(Cn1cncn1)(Cn1cncn1)c1ccc(F)cc1F [FLUCONAZOLE] | 8 (≈ 26.1 µM) | 32 (≈ 104 µM) | 8 (≈ 26.1 µM) | 4 (≈ 13.1 µM) | 1 (≈ 3.27 µM) | 64 (≈ 209 µM)
